The text below walks through data of the RNAGym collection of RNA variant scans (doi:10.1002/anie.201605470).

To fix the notation:
B1: Osa-1-4 twister ribozyme (parent)
chain: CCGCCUAACACUGCCAAUGCCGGUCCCAAGCCCGGAUAAAAGUGGAGGGGGCGG

In this data set the parent is B1. The data set can be described thus: self-cleavage, relative activity (ratio to wild type); higher = more cleavage; co-transcriptional. An outline of the steps: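 In vitro transcription at 37 °C for 2 h allowed the twister ribozyme to cleave itself as it was made. Its 54-nucleotide Oryza sativa template had been synthesised with 97 % wild-type base and 1 % of each other base at the 48 positions downstream of the cleavage site. A template-switching oligonucleotide was used for reverse transcription, followed by PCR amplification and deep sequencing. Whether reads carried upstream sequence set the cleavage status, and relative activity is the fraction cleaved normalised to wild type.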
CCGCCUAACACUGCCAAUGCCGGUCCCAAGCCCGGAUAAAAGUGGUGGUGGCGG: the self-cleavage came out at 0.05.
Then CCGCCUAACACUGCCAAUGCCGGUCCCAAGCCCGGAUAAAAGUCGUGGGGGCGG, with 0.06; and CCGCCUAACACUGCCAAUGCCGGUCCCAAGCCCGGAUAAAAGUUGUGGGGGCGG, with 0.07.
Take CCGCCUAACACUGCCAAUGCCGGUCCCAAGCCCGGAUAAAAGUAGUGGGGGCGG: the self-cleavage turned out to be 0.07.
As for CCGCCUAACACUGCCAAUGCCGUUCCCAAGCCCGGAUAAAAGUGGUGGGGGCGG, the self-cleavage stood at 0.03.
Turning to CCGCCUAACACUGCCAAUGCCGCUCCCAAGCCCGGAUAAAAGUGGUGGGGGCGG, the self-cleavage is 0.02.
In the case of CCGCCUAACACUGCCAAUGCCGAUCCCAAGCCCGGAUAAAAGUGGUGGGGGCGG it was 0.06; in that of CCGCCUAACACUGCCAAUGCCUGUCCCAAGCCCGGAUAAAAGUGGUGGGGGCGG, 0.06.
Then CCGCCUAACACUGCCAAUGCCCGUCCCAAGCCCGGAUAAAAGUGGUGGGGGCGG, with 0.03; and CCGCCUAACACUGCCAAUGCCAGUCCCAAGCCCGGAUAAAAGUGGUGGGGGCGG, with 0.09.
In the case of CCGCCUAACACUGCCAAUGCCGGUCCCAAGCCCCGAUAAAAGUGGUGGGGGCGG it was 0.07; in that of CCGCCUAACACUGCCAAUGCCGGUCCCAAGCCCAGAUAAAAGUGGUGGGGGCGG, 0.06; in that of CCGCCUAACACUGCCAAUGCCGGUCCCAAGCCCUGAUAAAAGUGGUGGGGGCGG, 0.06.
CCGCCUAACACUGCCAAUGCCGGUCCCAAGCCCGGAUAAAAGUGCUGGGGGCGG: the self-cleavage turned out to be 0.04.
Then CCGCCUAACACUGCCAAUGCCGGUCCCAAGCCCGGAUAAAAGUGAUGGGGGCGG, with 0.08; and CCGCCUAACACUGCCAAUGCCGGUCCCAAGCCCGGAUAAAAGUGUUGGGGGCGG, with 0.03; and CCGCCUAACACUGCCAAUGCCGGUCCCAAGCCCGGAUAAAAGCGGAAGGGGCGG, with 0.09.
Then CCGCCUAACACUGCCAAUGCCGGUCCCAAGCCCGGAUAAAAGGGGAAGGGGCGG, with 0.1; and CCGCCUAACACUGCCAAUGCCGGUCCCAAGCCCGGAUAAAAGAGGAAGGGGCGG, with 0.11.
In the case of CCGCCUAACACUGCCAAUGCCGGUCCCAAGCCCGGAUAAAAGUGGUGGGGGCUG it was 0.09.
With CCGCCUAACACUGCCAAUGCCGGUCCCAAGCCCGGAUAAAAGUGGUGGGGGCAG, the self-cleavage is 0.1.
Then CCGCCUAACACUGCCAAUGCCGGUCCCAAGCCCGGAUAAAAGUGGUGGGGGCCG, with 0.05; and CCGCCUAACACUGCCAAUGCCGGUCCCAAGCCCGGAUAAAAGUGGUGGGUGCGG, with 0.09; and CCGCCUAACACUGCCAAUGCCGGUCCCAAGCCCGGAUAAAAGUGGUGGGAGCGG, with 0.08.
Take CCGCCUAACACUGCCAAUGCCGGUCCCAAGCCCGGAUAAAAGUGGUGGGCGCGG: the self-cleavage turned out to be 0.07.
Then CCGCCUAACACUGCCAAUGCCGGUCCCAAGCCCGGAUAAAAGUGGAAGGGGCGA, with 0.18; and CCGCCUAACACUGCCAAUGCCGGUCCCAAGCCCGGAUAAAAGUGGAAGGGGCGU, with 0.34.
CCGCCUAACACUGCCAAUGCCGGUCCCAAGCCCGGAUAAAAGUGGAAGGGGCGC: the self-cleavage was found to be 0.15.
Then CCGCCUAACACUGCCAAUGCCGGCCCCAAGCCCGGAUAAAAGUGGUGGGGGCGG, with 0.05.
Then CCGCCUAACACUGCCAAUGCCGGACCCAAGCCCGGAUAAAAGUGGUGGGGGCGG, with 0.04; and CCGCCUAACACUGCCAAUGCCGGGCCCAAGCCCGGAUAAAAGUGGUGGGGGCGG, with 0.01; and CCGCCUAACACUGCCAAUGCCGGUCCCAAGCCCGGAUAAAAGUGGUGGGGACGG, with 0.09.
CCGCCUAACACUGCCAAUGCCGGUCCCAAGCCCGGAUAAAAGUGGUGGGGUCGG: the self-cleavage was 0.06.
As for CCGCCUAACACUGCCAAUGCCGGUCCCAAGCCCGGAUAAAAGUGGUGGGGCCGG, the self-cleavage came out at 0.05.
For CCGCCUAACACUGCCAAUGCCGGUCCCAAGCCCGGAUAAAAGUGGAAGGUGCGG, the self-cleavage is 0.09.
In the case of CCGCCUAACACUGCCAAUGCCGGUCCCAAGCCCGGAUAAAAGUGGAAGGCGCGG it was 0.07; in that of CCGCCUAACACUGCCAAUGCCGGUCCCAAGCCCGGAUAAAAGUGGAAGGAGCGG, 0.36.
Then CCGCCUAACACUGCCAAUGCCGGUCCCAAGCCCGUAUAAAAGUGGUGGGGGCGG, with 0.09; and CCGCCUAACACUGCCAAUGCCGGUCCCAAGCCCGCAUAAAAGUGGUGGGGGCGG, with 0.05.
In the case of CCGCCUAACACUGCCAAUGCCGGUCCCAAGCCCGAAUAAAAGUGGUGGGGGCGG it was 0.07; in that of CCGCCUAACACUGCCAAUGCCGGUCCCAAGCCCGGAUAAAAGUGGAAGAGGCGG, 0.05; in that of CCGCCUAACACUGCCAAUGCCGGUCCCAAGCCCGGAUAAAAGUGGAAGUGGCGG, 0.04.
Regarding CCGCCUAACACUGCCAAUGCCGGUCCCAAGCCCGGAUAAAAGUGGAAGCGGCGG, the self-cleavage is 0.04.
As to CCGCCUAACACUGCCAAUGCCGGUCCCAAGCCCGGACAAAAGUGGAAGGGGCGG, the self-cleavage was determined as 0.44.
Then CCGCCUAACACUGCCAAUGCCGGUCCCAAGCCCGGAGAAAAGUGGAAGGGGCGG, with 0.62; and CCGCCUAACACUGCCAAUGCCGGUCCCAAGCCCGGAAAAAAGUGGAAGGGGCGG, with 0.28.
Then CCGCCUAACACUGCCAAUGCCGGUCCCAAACCCGGAUAAAAGUGGUGGGGGCGG, with 0.02; and CCGCCUAACACUGCCAAUGCCGGUCCCAACCCCGGAUAAAAGUGGUGGGGGCGG, with 0.01.
Then CCGCCUAACACUGCCAAUGCCGGUCCCAAUCCCGGAUAAAAGUGGUGGGGGCGG, with 0.02.
